# Screening results from PubChem.
# PPC-1+TRAIL kill = kills PPC-1 cancer cells in the presence of TRAIL; PPC-1 cells + TRAIL, ATPLite viability luminescence; cell killing (% activity), % at 4 µM or 5 µM; 0.41% of 220,000 active;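 active = cell killing above 50% in the first pass at 4 µM, then a duplicate retest at 5 µM averaging 50% or more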;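 note: plate controls were cells with TRAIL plus DMSO for no effect and medium-only wells lacking cells for full effect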
# HSP90 inh = inhibitors of HSP90 luciferase refolding in rabbit reticulocyte lysate; luciferase refolding luminescence, 3 h; inhibition, % at 5.6 µM; 0.91% of 290,000 active; AID 1789;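 active = inhibition above the screen-wide mean plus 3 SD, computed separately per campaign, cut at about 16% in these data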;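 note: 0% = DMSO wells and 100% = 60 µM geldanamycin wells; inhibitors lower the luminescence because luciferase stays unfolded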
# FLuc act counter = firefly luciferase counter-screen for stimulation assays. activation factor at 10 µM. 200,000 tested, under 10 active. AID 1027. P08659. ATPlite luciferase biochemical, luminescence, 10 min; 0 = ATP-free wells, 1 = DMSO control;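 active = luciferase activation factor, scaled between plate controls, of at least 2 with compound at 10 µM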
# Target sequence (P08659 whole entry, looked up): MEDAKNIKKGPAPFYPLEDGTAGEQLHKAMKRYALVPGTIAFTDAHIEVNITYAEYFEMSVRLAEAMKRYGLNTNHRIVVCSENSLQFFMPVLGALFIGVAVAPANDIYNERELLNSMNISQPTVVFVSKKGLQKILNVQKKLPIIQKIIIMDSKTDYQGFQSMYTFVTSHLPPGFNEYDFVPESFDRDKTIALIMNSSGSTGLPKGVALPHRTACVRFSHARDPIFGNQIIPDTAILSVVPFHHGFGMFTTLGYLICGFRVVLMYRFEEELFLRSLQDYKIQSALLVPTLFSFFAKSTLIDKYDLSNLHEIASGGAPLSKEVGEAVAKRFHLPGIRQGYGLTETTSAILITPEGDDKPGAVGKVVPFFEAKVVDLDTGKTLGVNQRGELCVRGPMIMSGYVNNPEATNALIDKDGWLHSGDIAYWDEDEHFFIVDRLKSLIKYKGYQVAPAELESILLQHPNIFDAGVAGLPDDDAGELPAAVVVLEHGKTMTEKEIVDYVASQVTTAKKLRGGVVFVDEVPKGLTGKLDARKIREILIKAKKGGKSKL
#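 System: Luciferase/luciferin detection reagent, cell-free biochemical luciferase assay | Medium: PBS buffer for ATP | Dosing: Test compounds dosed from 2 mM stocks in 100% DMSO | Timing: 10 min at ambient temperature | Signal: Luminescence measurement of luciferase light output | Evaluation: Luciferase activation, seen as luminescence increase over controls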
# TRAIL sens C8 = sensitizes caspase-8 expressing cells to TRAIL. NB7+C8 cells + TRAIL, ATPlite viability luminescence. inhibition (viability loss, TRAIL sensitization), % at 10 µM. 1% of 360,000 active;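 active = compounds causing at least 50% loss of cell viability in the single-dose screen, relative to plate controls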
# FLuc inh counter = inhibits firefly luciferase, flagging false hits in luciferase inhibition screens | inhibition, % at 10 µM | 1.5% of 200,000 active | AID 1006 | P08659 | ATPLite firefly luciferase biochemical luminescence, 10 min;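 active = inhibition above about 50% when tested at 10 µM, limit read from the data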
# An asterisk follows results filed as active; . = no result shown. In the library only some 2% were active in any assay of this set; here they are far more common.
SMILES,PPC-1+TRAIL kill,HSP90 inh,FLuc act counter,TRAIL sens C8,FLuc inh counter
CN(C)C(Cc1ccccc1)C(=O)c1ccccc1 (centres undefined),29,-4,1,9,2
CCOC(=O)C(=CNc1ccc(C(O)(C(=O)OCC)C(F)(F)F)cc1C)C(=O)OCC (centres undefined),10,0,1.1,73*,-8
CC(=O)OC1(c2ccccc2)CCN(C)CC1(C)C (centres undefined),-20,2,1.1,23,-5
CCOC(=O)[C@]12Cc3ccc(C)cc3[C@H]1N(C1CCCCC1)C(=O)c1ccccc12,.,.,.,86*,.
C[C@]12CCC3C(CCC4=CC(O)CC[C@@]43/C=N/O)C1(O)CCC2C1=CC(=O)OC1 (some centres undefined),.,-2,.,52*,.
O=c1[nH]c(=S)[nH]c(O)c1N=Nc1cc2c(cc1[N+](=O)[O-])OCO2,10,2,0.9,-5,8
Cn1c(O)c(C2=NNC(c3ccc(Cl)cc3)C2)c(=O)n(C)c1=O (centres undefined),13,-2,.,37,.
CN1CC2CN(Cc3ccccc3)S(=O)(=O)C2C1 (centres undefined),.,.,.,-5,.
Cc1ccccc1-[n+]1c(-c2ccccc2)cc(-c2ccccc2)cc1-c1ccccc1,.,.,.,67*,.
Oc1ccccc1-[n+]1c(-c2ccccc2)cc(-c2ccccc2)cc1-c1ccccc1,.,.,.,31,.
CCOC(=O)[C@]12Cc3cc(OC)ccc3[C@H]1N(C(C)C)C(=O)c1cc(OC)ccc12,.,.,.,55*,.
CC(=O)O[C@@H]1/C=C/[C@](C)(O)C[C@@H](C)C/C=C/[C@H]2[C@@H]3O[C@]3(C)[C@@H](C)[C@H]3[C@H](Cc4ccccc4)NC(=O)[C@@]312,.,.,.,23,.
CC1Oc2cc3c(-c4c(O)cc(O)c5c(O)c6c(cc45)OC(C)C(C)C6=O)c(O)cc(O)c3c(O)c2C(=O)C1C (centres undefined),13,-1,.,49,.
Cc1ccc2nc3c(cc2c1)CC1(C(=O)N(C)C(=O)N(C)C1=O)C1COCCN31 (centres undefined),24,-1,0.8,17,19
Cc1cc(C=C2C(=O)NC(=O)NC2=O)c(C)n1-c1ccc2c(c1)OCO2,3,2,0.4,1,56*
Cc1cc(/C=C2\C(=O)NC(=O)N(c3ccc(F)cc3)C2=O)c(C)n1-c1cccc(C(=O)O)c1,14,4,1.1,-15,-6
O=C(c1cc(=O)[nH]c2ccc(Br)cc12)N1CCC2(CC1)OCCO2,15,2,1.1,-11,-6
Oc1ccc(CC2(N3CCCC3)CCCCC2)cc1,.,-2,.,-2,.
C[C@]12CC[C@H](O)C[C@H]1CC[C@@H]1[C@@H]2CC[C@]2(C)[C@@H](C3=CC(=O)OC3)CC[C@]12O,.,.,.,37,.
CC12CCC3C(CCC4(O)CC(O)CCC34C=O)C1(O)CCC2C1=CC(=O)OC1 (centres undefined),.,.,.,69*,.
Brc1ccc(-[n+]2c(-c3ccccc3)cc(-c3ccccc3)cc2-c2ccccc2)cc1,.,.,.,56*,.
CCOC(=O)[C@]12Cc3cc(Cl)ccc3[C@H]1N(C1CCCCC1)C(=O)c1ccccc12,.,.,.,96*,.
CCCCN=C[C@]12CCC(O)CC1(O)CCC1[C@@H]2CC[C@]2(C)[C@H](C3C=CC(=O)O3)CCC12O (some centres undefined),.,1,.,42,.
O=C1NC2C(=CC(O)C(O)C2O)c2cc3c(c(O)c21)OCO3 (centres undefined),.,.,.,77*,.
CN1CCN(c2ccc3c(c2)S(=O)(=O)c2ccccc2C3=O)CC1,.,.,.,12,.
SMILES,PPC-1+TRAIL kill,HSP90 inh,FLuc act counter,TRAIL sens C8,FLuc inh counter
N#CC1c2ccccc2-n2nncc2CN1Cc1cc(Cl)cc(Cl)c1 (centres undefined),.,.,.,76*,.
CCOc1ccc(-c2c(C)n(-c3ccc(OCC)cc3)c3[n+]2CCCCC3)cc1,48,7,.,52*,.
O=c1c2ccccc2nc(-c2ccccc2)n1-c1cccnc1,13,0,1,-10,-5
Cc1cc(C=C2C(=O)NC(=S)NC2=O)c(C)n1C1CCCC1,16,-2,0.2,-2,77*
O=c1[nH]c2ccccc2n1C1CCN(C(c2cc3ccccc3o2)c2nnnn2Cc2ccccc2)CC1 (centres undefined),.,.,.,87*,.
O=C1NCN(c2ccccc2)C12CCN(C(c1ccnc3ccccc13)c1nnnn1C1CCCC1)CC2 (centres undefined),.,.,.,-11,.
O=S1(=O)NCC2(CC2)CN1Cc1ccccc1,.,.,.,-11,.
Cc1nc2cc(C(F)(F)F)ccc2n1C1CCN(Cc2nnnn2Cc2cccs2)CC1,-5,8,1,23,-4
COc1ccc(-[n+]2c(-c3ccccc3)cc(-c3ccc(C)cc3)cc2-c2ccccc2)cc1,.,1,.,57*,.
CC(=O)OCC12CC(OC(=O)CC(C)C)C(C)=CC1OC1C(O)C(OC(C)=O)C2(C)C12CO2 (centres undefined),.,.,.,57*,.
C[C@H]1C(=O)O[C@@H]2CCN3CC=C(COC(=O)[C@](C)(O)[C@]1(C)O)[C@H]23,.,.,.,-8,.
CCCCCn1c(NC(=O)c2ccco2)c(C(=O)OCC)c2nc3ccccc3nc21,20,5,1.1,19,-10
CCOC(=O)[C@]12Cc3cc(OC)ccc3[C@H]1N(C)C(=O)c1ccccc12,.,.,.,14,.
O=C1NCCN2CCCC12 (centres undefined),8,-1,1,-28,-3
CC12CCC3C(CCC4(O)CC(O)CCC34C=NO)C1(O)CCC2C1=COC(=O)C1 (centres undefined),.,.,.,69*,.
CC(=O)OC1CC2OC3C=C(C)CCC3(C)C1(C)C21CO1 (centres undefined),.,.,.,58*,.
NS(=O)(=O)OC(CCc1ccccc1)C(Cl)(Cl)Cl (centres undefined),.,-2,.,0,.
Nc1ccccc1C(=O)OCC(=O)c1ccc2c(c1)OCCO2,-7,1,0,5,97*
COC(=O)C1=C(C)NC(=S)NC1c1ccc(N(CCCl)CCCl)cc1Cl (centres undefined),.,.,.,-16,.
CC1CN1P(=O)(Oc1ccccc1)N1CC1C (centres undefined),.,.,.,-7,.
Clc1ccc(C(c2ccc(Cl)cc2)n2cc[n+](CC(OCc3ccc(Cl)cc3Cl)c3ccc(Cl)cc3Cl)c2)cc1 (centres undefined),.,.,.,94*,.
CCOC(=O)[C@]12Cc3cc(OC)ccc3[C@H]1N(C1CCCCC1)C(=O)c1ccccc12,.,.,.,85*,.
CN(C)C(=O)O/N=C(\N)COc1ccc(C(C)(C)C)cc1,21,1,.,90*,.
CCOC(=O)[C@]12Cc3c(cc(OC)c(OC)c3OC)[C@H]1N(C1CCCCC1)C(=O)c1ccccc12,.,.,.,90*,.
CNC(=O)Oc1ccc(-c2cn3cc(Cl)ccc3n2)cc1,55*,11,0.1,84*,93*
COc1cc2cc(C(=O)N3CC(COS(C)(=O)=O)c4ccc(O)cc43)[nH]c2c(OC)c1OC (centres undefined),.,.,.,91*,.
